Measured values published in ChEMBL document CHEMBL1142832, “Potent 4-aminopiperidine based antimalarial agents” (Bioorg Med Chem Lett, 2005).

Assays:
HFF = experiment: Cytotoxicity of compound was determined in human foreskin fibroblast assay; type: functional
In short: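 Human foreskin fibroblasts were assayed in quadruplicate, and the average toxicity value is reported in nM.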

Plasmodium falciparum [1] = experiment: Inhibition against multidrug-resistant Plasmodium falciparum infected erythrocytes; type: functional, organism-based
In short: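 Multidrug-resistant P. falciparum Dd2 was grown in human red blood cells and assayed at the late ring stage. Parasite growth was read as [3H]-hypoxanthine incorporation. Each compound was run in duplicate, and the mean IC50 (nM) is reported.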

Plasmodium falciparum [2] = experiment: Inhibitory concentration against chloroquine-sensitive Plasmodium falciparum; type: functional, organism-based
Homo sapiens = species: Homo sapiens; experiment: Percent remaining of compound was determined in human S9 liver microsomes at 1 hr; conditions: Liver S9 fraction
Mus musculus = species: Mus musculus; experiment: Percent remaining of compound was determined in mouse S9 liver microsomes at 1 hr; conditions: Liver S9 fraction

| Structure (SMILES) | Cytotoxicity (HFF) [nM] | IC50 (Plasmodium falciparum [1]) [nM] | IC50 (Plasmodium falciparum [2]) [nM] | level, % of control (Homo sapiens) [%] | level, % of control (Mus musculus) [%] |
| --- | --- | --- | --- | --- | --- |
| CN(C)CCCNC1CCN(CC(c2ccccc2)c2ccccc2)CC1 | 1300 | 300 |  |  |  |
| CCN(CC)CCCNC1CCN(CCc2ccc(Cl)cc2)CC1 | 2700 | 850 |  |  |  |
| CCN(CC)CCCNC1CCN(CC(c2ccccc2)c2ccccc2)CC1 | 9900 | 900 | 30 |  |  |
| CCN(CC)CCCNC1CCN(CCC2CCCCC2)CC1 | 2900 | 920 |  |  |  |
| CCN(CC)CCCNC1CCN(CCc2ccc(-c3ccccc3)cc2)CC1 | 1200 | 400 |  |  |  |
| c1ccc(C(CN2CCC(NCCCN3CCCC3)CC2)c2ccccc2)cc1 | 2500 | 200 |  |  |  |
| CCN(CCCNC1CCN(CC(c2ccccc2)c2ccccc2)CC1)CCc1ccc(Cl)cc1 | 2000 | 200 |  |  |  |
| CCNCCCNC1CCN(CC(c2ccccc2)c2ccccc2)CC1 | 2600 | 2500 |  |  |  |
| CCN(CCCNC1CCN(CC(c2ccccc2)c2ccccc2)CC1)CC(c1ccccc1)c1ccccc1 | 9900 | 900 |  |  |  |
| CCN(CC)CCCNC1CCN(CC2CCCCC2)CC1 | 6000 | 4300 |  |  |  |
| c1ccc(Oc2ccc(CNCCCNC3CCN(CC4CCCCC4)CC3)cc2)cc1 |  |  | 30 |  |  |
| CCN(CCCNC1CCN(CC(c2ccccc2)c2ccccc2)CC1)CCC1CCCCC1 | 2100 | 250 |  |  |  |
| CCN(CCCNC1CCN(CC(c2ccccc2)c2ccccc2)CC1)CCc1ccc(-c2ccccc2)cc1 | 7600 | 75 |  | 45 | 113 |
| c1ccc(C(CN2CCC(NCCCN3CCCCC3)CC2)c2ccccc2)cc1 | 1200 | 200 |  |  |  |
| CCN(CCCNC1CCN(CC(c2ccccc2)c2ccccc2)CC1)CC1CCCCC1 | 2200 | 200 |  |  |  |
